Source: publication PMC3353655 (Journal of the American Chemical Society, 2012)

Experiments:
Sortase B (SrtB) = molecular target: T1, Sortase B (SrtB) (Staphylococcus aureus, UniProt Q2FZE3); assay: Fluorescence polarization binding of fluorescein-labeled lantipeptides to SrtB
T1 sequence (Q2FZE3 31-244 limits assumed): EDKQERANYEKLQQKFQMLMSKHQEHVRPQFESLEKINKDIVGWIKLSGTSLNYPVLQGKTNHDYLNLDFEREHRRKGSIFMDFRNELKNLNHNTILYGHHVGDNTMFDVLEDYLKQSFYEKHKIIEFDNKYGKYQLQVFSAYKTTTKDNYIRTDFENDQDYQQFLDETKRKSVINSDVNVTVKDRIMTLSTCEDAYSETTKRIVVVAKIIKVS
Procedure, shortened: (§1)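 Binding constants were measured by fluorescence polarization. Test compounds were synthetic lantipeptides labeled with 5-carboxyfluorescein, with a C-terminal polyethylene glycol tail added for solubility. Sortase B was run in the same format as Sortase A. Each data point is the average of at least three independent measurements.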

SrtA = assay: Inhibition of SrtA catalyzed cleavage of a peptide substrate; assay type: biochemical, Staphylococcus aureus; settings: peptide at a concentration of up to 1 mM; data not shown
Procedure, shortened: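 SrtA cleaved a peptide substrate; this reaction has a Km of 80 μM. The test compound was tested at concentrations up to 1 mM.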

Sortase A (SrtA) = molecular target: T2, Sortase A (SrtA) (Staphylococcus aureus, UniProt Q2FV99); assay: Fluorescence polarization binding of fluorescein-labeled lantipeptides to SrtA; settings: SrtA binding compared with 2(2S,6R)
T2 sequence (Q2FV99 60-206 limits assumed): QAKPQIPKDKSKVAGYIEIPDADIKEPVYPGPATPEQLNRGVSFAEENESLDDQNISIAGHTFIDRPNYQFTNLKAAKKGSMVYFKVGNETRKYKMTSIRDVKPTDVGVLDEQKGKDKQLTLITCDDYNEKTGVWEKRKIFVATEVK
Procedure, shortened: as §1

SMILES	affinity to SrtB (in words) (Sortase B (SrtB); fluorescein-labeled peptide)	Kd (Sortase B (SrtB); read-out: Kd [μM], SrtB, SrtA was replaced by Sortase B (SrtB), 50 mM Tris HCl, 50 mM NaCl, 5 mM CaCl2, 1.2 mM TCEP, average of at least three independent measurements) [µM]	inhibition of SrtA catalyzed cleavage of a peptide substrate (SrtA)	fold weaker binder than 2(2S,6R) (Sortase A (SrtA)) [fold]
CC[C@H](C)[C@H](NC(=O)[C@H](CCCNC(=N)N)NC(=O)CNC(=O)[C@H](Cc1c[nH]c2ccccc12)NC(=O)[C@@H]1CSC[C@@H](NC(=O)[C@H](Cc2ccc(O)cc2)NC(=O)[C@H](Cc2c[nH]c3ccccc23)NC(=O)[C@H](CC(C)C)NC(=O)CNC(=O)[C@H](CCCNC(=N)N)NC(=O)c2ccc3c(c2)C(=O)OC32c3ccc(O)cc3Oc3cc(O)ccc32)C(=O)N[C@@H](CC(C)C)C(=O)N[C@@H](CO)C(=O)N1)C(=O)NCC(=O)N[C@@H](CCCNC(=N)N)C(=O)N[C@@H](CCCNC(=N)N)C(=O)NCCCOCCOCCOCCCNC(=O)CCC(=O)NCCCOCCOCCOCCCNC(=O)CCC(=O)NCCCOCCOCCOCCCNC(=O)CCC(=O)N[C@@H](C)C(=O)O [2(2S,6R)]	no detectable affinity	> 300	unable to inhibit	–
CC[C@H](C)[C@H](NC(=O)[C@H](CCCNC(=N)N)NC(=O)CNC(=O)[C@H](Cc1c[nH]c2ccccc12)NC(=O)[C@@H]1CSC[C@@H](NC(=O)[C@H](Cc2ccc(O)cc2)NC(=O)[C@H](Cc2c[nH]c3ccccc23)NC(=O)[C@H](CC(C)C)NC(=O)CNC(=O)[C@H](CCCNC(=N)N)NC(=O)c2ccc3c(c2)C(=O)OC32c3ccc(O)cc3Oc3cc(O)ccc32)C(=O)N[C@@H](CC(C)C)C(=O)N[C@@H]([C@@H](C)O)C(=O)N1)C(=O)NCC(=O)N[C@@H](CCCNC(=N)N)C(=O)N[C@@H](CCCNC(=N)N)C(=O)NCCCOCCOCCOCCCNC(=O)CCC(=O)NCCCOCCOCCOCCCNC(=O)CCC(=O)NCCCOCCOCCOCCCNC(=O)CCC(=O)N[C@@H](C)C(=O)O [6(2S,6R)]	–	–	–	10
